Results on 37 sequences are retold here after the array DNA melting data of Ke et al. (doi:10.1101/2024.01.08.574731).

Data set [1] can be described thus: melting temperature; fluorescence melt of hairpins on a sequencing array, two-state fit, raised by 9.35 °C to match UV melts. Particulars: sodium 0.088 M. The method, boiled down:
(§1)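 With Cy3 and quencher oligos annealed, library hairpins on a sequenced MiSeq flow cell were imaged for Cy3 fluorescence in 50 mM Na-HEPES pH 8.0, 25 mM NaCl, in 2.5 °C steps up to 60 °C. Melting temperature and folding enthalpy were derived from bootstrapped two-state fits of signals normalised to pre-quench Cy3 and to control constructs. Four replicates were combined by inverse variance, with fitted temperatures raised by 9.35 °C to match UV melts.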

A short description of data set [2]: folding enthalpy; higher = less favourable; fluorescence melt of hairpins on a sequencing array, two-state fit. Conditions: sodium 0.088 M. The method, boiled down:
as §1

Take GTCCACGGAAACGCAGAC (((..((....))..))): the Tm in data set [1] was found to be 29.1 °C. Moreover, the folding enthalpy in data set [2] was -21.3 kcal/mol.

For GTCCACGGAAACGCGGAC ((((.((....)).)))), in data set [1], the Tm came out at 53.8 °C. Besides, the folding enthalpy in data set [2] was -45.8 kcal/mol.

For GTCCACGGAAACGTGGGC (.(((((....))))).), the Tm in data set [1] is 62.1 °C. In addition, the folding enthalpy in data set [2] is -28.2 kcal/mol.

As to GTCCAGGGAAACTTGGAC (((((.(....).))))), in data set [1], the Tm was 48.2 °C. For the same sequence, the folding enthalpy in data set [2] was -22.3 kcal/mol.

Turning to GTCCATCGAAAGATCGAC (((.(((....))).))), the Tm in data set [1] was found to be 35.5 °C. For the same sequence, the folding enthalpy in data set [2] is -31 kcal/mol.

As to GTCCATGAAAATGGAC ((((((....)))))), in data set [1], the Tm was 62.4 °C. Besides, in data set [2], the folding enthalpy is -31.7 kcal/mol.

Take GTCCATGGAAACGTGGAC (((((.(....).))))): the Tm in data set [1] is 52.9 °C. Moreover, in data set [2], the folding enthalpy was -48.1 kcal/mol.

As to GTCCCACGAAAGTGAGAC (((.(((....))).))), the Tm in data set [1] is 49.4 °C. In data set [2], the folding enthalpy was -30.2 kcal/mol.

With GTCCCAGGAAACTGAGAC (((.(((....))).))), in data set [1], the Tm amounted to 39 °C. Besides, the folding enthalpy in data set [2] is -28 kcal/mol.

In the case of GTCCCATCGAAAGATGAC (((..(((....)))))), the Tm in data set [1] stood at 25.9 °C. Also, the folding enthalpy in data set [2] was -12 kcal/mol.

In the case of GTCCCCACGAAAGTGGAC (((..(((....)))))), the Tm in data set [1] is 29.3 °C. Also, in data set [2], the folding enthalpy was -6.73 kcal/mol.

Regarding GTCCCCGAAAGGGAGGAC ((((((....)))..))), the Tm in data set [1] turned out to be 49.7 °C. The folding enthalpy in data set [2] is -17.4 kcal/mol.

Turning to GTCCCCGAAAGGGGCGAC ((((((....)))..))), the Tm in data set [1] is 65.8 °C. Also, the folding enthalpy in data set [2] was -14 kcal/mol.

For GTCCCCGAAAGGGTAGAC ((((((....)))..))), in data set [1], the Tm turned out to be 40.6 °C. Besides, in data set [2], the folding enthalpy is -16.1 kcal/mol.

As to GTCCCCTCGAAAGAGGAC (((..(((....)))))), the Tm in data set [1] was 33.6 °C. Besides, in data set [2], the folding enthalpy is -8.53 kcal/mol.

In the case of GTCCCGCGAAAGCGGAC (((.(((....)))))), the Tm in data set [1] worked out at 56.3 °C. In addition, the folding enthalpy in data set [2] is -9.81 kcal/mol.

For GTCCCGGGAAACTGGGAC (((((.(....).))))), in data set [1], the Tm was determined as 60 °C. In addition, in data set [2], the folding enthalpy was -37.2 kcal/mol.

In the case of GTCCCGGGAAACTGGGGC (.(((.(....).))).), the Tm in data set [1] worked out at 48.6 °C. Moreover, the folding enthalpy in data set [2] was -41.1 kcal/mol.

For the sequence GTCCCTCGAAAGAGAGAC (((.(((....))).))), in data set [1], the Tm amounted to 46.2 °C. Further, the folding enthalpy in data set [2] is -23.3 kcal/mol.

As to GTCCCTCGAAAGAGCGAC (((.(((....))).))), the Tm in data set [1] stood at 40.1 °C. For the same sequence, the folding enthalpy in data set [2] is -26.8 kcal/mol.

In the case of GTCCGAACGAAAGTTGAC (((..(((....)))))), the Tm in data set [1] came to 29.1 °C. Moreover, the folding enthalpy in data set [2] was -15.3 kcal/mol.

As for GTCCGACGAAAGTCCGAC (((.(((....))).))), the Tm in data set [1] turned out to be 44 °C. For the same sequence, the folding enthalpy in data set [2] was -27.5 kcal/mol.

As to GTCCGACGAAAGTCGAC (((.(((....)))))), the Tm in data set [1] worked out at 44.7 °C. For the same sequence, the folding enthalpy in data set [2] is -13.2 kcal/mol.

In the case of GTCCGACGAAAGTCTGAC (((.(((....))).))), the Tm in data set [1] stood at 49.1 °C. In addition, in data set [2], the folding enthalpy was -27.1 kcal/mol.

For the sequence GTCCGCCGAAAGGCAGAC (((.(((....))).))), the Tm in data set [1] was found to be 54.2 °C. In data set [2], the folding enthalpy was -21.7 kcal/mol.

For the sequence GTCCGCGAAAGCGGAGAC ((((((....)))..))), the Tm in data set [1] is 56.8 °C. Moreover, the folding enthalpy in data set [2] is -7 kcal/mol.

Take GTCCGCGAAAGCGGTGAC ((((((....)))..))): the Tm in data set [1] was found to be 41 °C. Moreover, the folding enthalpy in data set [2] was -8.67 kcal/mol.

On to GTCCGCGAAAGCGTAGAC ((((((....)))..))), for which the Tm in data set [1] turned out to be 43 °C. Also, the folding enthalpy in data set [2] is -16.7 kcal/mol.

For the sequence GTCCGCGAAAGCGTGGAC ((((((....)))..))), in data set [1], the Tm is 54.8 °C. For the same sequence, the folding enthalpy in data set [2] was -16.9 kcal/mol.

GTCCGCGGAAACGTGGAC ((((.((....)).)))): the Tm in data set [1] turned out to be 62 °C. For the same sequence, the folding enthalpy in data set [2] is -43.5 kcal/mol.

Consider GTCCGTCCGAAAGGAGAC (((..(((....)))))), for which, in data set [1], the Tm was 29.1 °C. The folding enthalpy in data set [2] is -11.8 kcal/mol.

Turning to GTCCGTGCGAAAGCAGAC (((..(((....)))))), the Tm in data set [1] came to 32.4 °C. Further, the folding enthalpy in data set [2] was -13.8 kcal/mol.

As for GTCCGTGGAAACATGGAC ((((.((....)).)))), the Tm in data set [1] was found to be 53.6 °C. Also, the folding enthalpy in data set [2] was -36.9 kcal/mol.

GTCCGTGGAAACATGGGC (.((.((....)).)).): the Tm in data set [1] was 44.9 °C. For the same sequence, the folding enthalpy in data set [2] was -24.9 kcal/mol.

In the case of GTCCGTGGAAACGCGGAC (((((.(....).))))), in data set [1], the Tm was found to be 62.2 °C. Further, in data set [2], the folding enthalpy is -39.8 kcal/mol.

For the sequence GTCCTAACGAAAGTTGAC (((..(((....)))))), the Tm in data set [1] is 26.6 °C. In data set [2], the folding enthalpy is -10.9 kcal/mol.

For GTCCTACCGAAAGGTGAC (((..(((....)))))), the Tm in data set [1] was 32.5 °C. Moreover, the folding enthalpy in data set [2] was -11.1 kcal/mol.
